Source: PubChem
PAFAH1B3 inh – PAFAH1B3 enzyme inhibitors, primary screen, biochemical, fluorescence polarization, human. Platelet-activating factor acetylhydrolase IB subunit alpha1 (Homo sapiens), Q15102. inhibition, % at 3.39 µM. AID 492972, 2010. recombinant PAFAH1B3, FP-rhodamine probe. actives 0.28% (n = 340,000);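 active means inhibition above the screen-wide average of all tested compounds plus 3 SD, cut at about 25% in these data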
Apaf-1 inh – inhibitors of human Apaf-1 apoptosome, primary screen, biochemical, DEVD-Rh110 fluorescence, uHTS; Apoptotic protease-activating factor 1 (Homo sapiens), O14727; reconstituted apoptosome caspase-3 activity; inhibition, % at 20 µM; actives 0.71% (n = 330,000); AID 489030, 2010; active means inhibition of at least 40% at 20 µM
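Medium: Hepes buffer, pH 7.5 / System: biochemical Apaf-1 apoptosome reconstitution / Measured by: Rh110 fluorescence, excitation 480 nm, emission 540 nm / Times: compound with Apaf-1, dATP, procaspase-3 30 min, then 50 min reaction, room temperature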
PAFAH2 FP inh – PAFAH2 enzyme inhibitors, primary screen, biochemical, fluorescence polarization, human; Platelet-activating factor acetylhydrolase 2, cytoplasmic (Homo sapiens), Q99487; recombinant PAFAH2, FP-rhodamine activity probe; inhibition, % at 3.39 µM; actives 0.99% (n = 340,000);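 active means inhibition above the mean over all tested compounds plus 3 SD, cut at about 30% in these data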;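 further: inhibitors block probe labeling of enzyme so polarization drops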
pPAFAH inh – pPAFAH enzyme inhibitors, primary screen, biochemical, fluorescence polarization, human | Platelet-activating factor acetylhydrolase (Homo sapiens), Q13093 | recombinant pPAFAH, FP-rhodamine probe fluorescence polarization | inhibition, % at 3.39 µM | actives 1.5% (n = 330,000);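 active means inhibition above the mean inhibition across the screen plus 3 SD, cut at about 25% in these data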;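 further: inhibitors block binding of the rhodamine activity-based probe so polarization drops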
PAFAH1B2 inh – PAFAH1B2 enzyme inhibitors, primary screen, biochemical, fluorescence polarization, human | Platelet-activating factor acetylhydrolase IB subunit alpha2 (Homo sapiens), P68402 | recombinant PAFAH1B2, FP-rhodamine activity probe | inhibition, % at 3.39 µM | actives 1.2% (n = 340,000) | AID 492953, 2010;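 active means inhibition above the mean of all tested compounds plus 3 SD, cut at about 24% in these data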
A number is an active result; n = inactive; x = no result given. Sampled rows, rich in hits. Any-hit rate of the full collection: about 3.1%.

SMILES	PAFAH1B3 inh	Apaf-1 inh	PAFAH2 FP inh	pPAFAH inh	PAFAH1B2 inh
CS(=O)(=O)N(CC(=O)NCCSc1ccc(Cl)cc1)c1ccc2c(c1)OCO2	n	n	n	n	25
CNC(=O)c1cc(S(=O)(=O)Nc2ccc(C)cc2C)ccc1C	n	n	n	30	n
COC1=CC(=O)c2c(ccc3ncnc(N)c23)C1=O	69	x	48	x	n
CC(C)(C)OC(=O)C[C@H]1C/C=C\C[C@H](CC(=O)N[C@H](CO)Cc2ccccc2)C(=O)N[C@H](Cc2ccccc2)COC1=O	n	n	n	n	n
Nc1c(N2CCOCC2)cc(Cl)c2nonc12	n	n	n	n	n
N/C(=N\OC(=O)c1cccs1)c1ccccc1	n	n	n	n	n
CCC(OC(=O)c1nsc(Cl)c1Cl)C(=O)NCc1ccco1 (configuration not stated)	n	n	n	26.8	n
Fc1cccc(NC(=S)Nc2cccc3ccccc23)c1	n	n	n	n	n
CCCCCCCN=CC1=C(O)CC(c2ccccc2)CC1=O (configuration not stated)	n	n	n	n	26
CCN(CC(=O)Nc1ccccc1OC)C(=O)CN1C(=O)NC(C)(c2ccccc2)C1=O (configuration not stated)	n	49.5	n	n	n
Cc1cc(C)cc(N=Cc2ccc([N+](=O)[O-])s2)c1	n	n	n	n	n
Cc1cc(NC(=O)COc2ccc3ccccc3c2Br)no1	n	n	n	n	n
CCNC(=O)OCc1cn(-c2ccc(Cl)cc2)nn1	n	n	n	n	n
S=C(Nc1ccc(Oc2ccccc2)cc1)N1CCOCC1	115	n	127	n	93
CCCCCCCCCCNC(=O)CCn1[nH]c(=O)c2ccccc2c1=O	n	n	n	30	61
c1ccc(OCc2nn3c(Cn4nnc5ccccc54)nnc3s2)cc1	n	n	n	n	24
CCOC(=O)Cc1csc(NC(=O)CSc2nc(-c3ccccc3)c(C#N)c(=O)[nH]2)n1	n	n	n	n	65
C=CCn1cnnc1SCC(=O)Nc1cccnc1Cl	x	n	x	x	x
Cc1ccc(C)c(NC(=O)COC(=O)Cc2ccsc2)c1	n	n	n	25	n
Cc1c(Br)c(=O)oc2c(Br)c(O)ccc12	n	n	n	n	n
CCC(NC(=O)c1cc(COc2cncc(Cl)c2)on1)c1ccc(C)cc1 (configuration not stated)	n	n	n	n	28
O=C1C(Cl)=C(NCCCO)C(=O)c2ccccc21	n	45	n	n	n
COc1cc(/C=C2/SC(=S)NC2=O)ccc1OS(=O)(=O)c1ccc(C)cc1	n	n	n	n	43.0
CCOc1ncccc1C(=O)OCC(=O)Nc1ncc(C(F)(F)F)cc1Cl	n	n	n	27	n
CCc1ccc(C(=O)OCC(=O)NC2CCCC2)cc1	n	n	81.9	30.3	n
SMILES	PAFAH1B3 inh	Apaf-1 inh	PAFAH2 FP inh	pPAFAH inh	PAFAH1B2 inh
CCC/C(C)=N/NC(=O)c1ccccc1O	n	n	n	n	n
COc1cc2c(cc1OC)C(c1ccc(-c3ccc(Cl)c(Cl)c3)o1)=NCC2	n	41.5	n	n	n
FC(F)Oc1ccc(N=C2SCC3CCCCN23)cc1 (configuration not stated)	n	n	n	33	n
O=C(CCSc1ccc(Cl)cc1)NN=C1CCCCCC1	n	n	n	n	25
O=C(Nc1ccc(Br)cc1)c1cccc(S(=O)(=O)Nc2ccccn2)c1	n	n	n	n	n
Cc1ccc(C)c(SCC(=O)OCC(=O)NCc2ccccc2)c1	n	n	n	25.1	n
CCOc1ccc(S(=O)(=O)N2CCN=C2c2ccccc2)c(C)c1C	n	n	n	n	n
CCOC(=O)N1CCN(C(=O)c2ccc(S(=O)(=O)Nc3ccccc3)cc2)CC1	n	n	n	n	n
O=C(CN(Cc1ccccc1)C(=O)CCC(=O)Nc1nccs1)NCc1ccc(F)cc1	n	n	n	n	n
O=S(=O)(Nc1ccc(S(=O)(=O)N2CCCCCC2)cc1)c1cccs1	n	n	n	n	n
O=C(COC(=O)c1ccc2c(c1)S(=O)(=O)c1ccccc1C2=O)NC1CC1	n	n	n	29.9	n
O=[N+]([O-])c1ccc(CSc2ccc(S(=O)(=O)N3CCCCCC3)cn2)cc1	n	n	n	x	n
COc1ccc(C2=NNC(=O)C2(C)Br)cc1 (configuration not stated)	n	x	n	x	n
Cc1c(C(=O)N2CCCCC2)c(S(=O)(=O)N2CCN(c3ccc(Cl)cc3)CC2)c(C)n1C	n	n	n	25.1	n
O=C(COC(=O)C1CC1)Nc1ccc(Oc2ccccc2)cc1	n	n	91	27	n
O=C(CCc1c[nH]c2ccccc12)NCCc1ccccc1	n	n	n	n	n
COc1ccccc1CN(C)CC(=O)NC(=O)NC1CCCCC1	n	n	n	34	n
Cc1ccc(S(=O)(=O)N2[C@@H](c3ccc(Br)cc3)C(C(=O)O)=CC[C@H]2c2ccc(C(C)C)cc2)cc1	n	n	n	n	89
Cc1nn(-c2ccccc2)c2sc(C(=O)O)cc12	n	n	n	n	n
COc1ccc(N2C(=O)CSC(c3ccccc3)C2=O)cc1 (configuration not stated)	n	n	n	n	n
COc1ccc(-c2c(C)[nH]n3c(=O)c(Cc4ccccc4)c(C)nc23)cc1	n	n	n	n	n
O=C(CSc1ccc(Cl)cc1)N/N=C/c1ccc([N+](=O)[O-])o1	n	n	n	n	29
Cc1c(Cl)cccc1NC(=O)COC(=O)Cn1cnc2c1c(=O)n(C)c(=O)n2C	n	n	n	n	n
COc1ccc(OC)c(/C=C2\SC(=S)N(NS(=O)(=O)c3ccc(C)cc3)C2=O)c1	n	n	n	26	n
Cc1ccc(SCC(=O)OC(C)C(=O)NCc2ccccc2)cc1C (configuration not stated)	n	n	n	34.3	n
COc1ccc(-c2ccc(CCC(=O)O)n2Cc2ccco2)cc1	n	n	n	28	n
CC(=O)OCC1=C(C(=O)O)N2C(=O)C(NC(=O)c3ccc(COc4ccc(Cl)cc4)o3)C2SC1 (configuration not stated)	n	n	n	26.5	24.6
Cc1ccc(S(=O)(=O)c2cc(OC(=O)c3ccco3)ccc2OC(=O)c2ccco2)cc1	n	n	n	n	n
